Experiments:
Assay in all cases: NCI-60 single-dose antiproliferative screen
Assay type in all cases: cell-based
MOLT-4 = conditions: Homo sapiens, MOLT-4, 48 h, read-out: growth percent
In short: (§1)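 NCI-60 protocol. Lines were grown in RPMI 1640 with 5% FBS and 2 mM L-glutamine, plated and incubated 24 h at 37 °C; time-zero plates were TCA-fixed. The test compound was dissolved in DMSO, diluted in medium with 50 μg/mL gentamicin and given once at a final 10^-5 M (DMSO control) for 48 h. Cells were fixed with cold TCA (1 h, 4 °C) and stained with 0.4% SRB in 1% acetic acid for 10 min. Dye was dissolved in 10 mM Trizma base and read at 515 nm. Growth percent was calculated from time-zero, test and control ODs.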

EKVX = conditions: Homo sapiens, 48 h, read-out: growth percent
In short: as §1

HOP-92 = conditions: Homo sapiens, HOP-92, 48 h, read-out: growth percent
In short: as §1

NCI-H322M = conditions: Homo sapiens, 48 h, read-out: growth percent
In short: as §1

NCI-H460 = conditions: Homo sapiens, NCI-H460, 48 h, read-out: growth percent
In short: as §1

HCT-15 = conditions: Homo sapiens, HCT-15, 48 h, read-out: growth percent
In short: as §1

HT29 = conditions: Homo sapiens, HT-29, 48 h, read-out: growth percent
In short: as §1

SF-295 = conditions: Homo sapiens, SF-295, 48 h, read-out: growth percent
In short: as §1

SNB-19 = conditions: Homo sapiens, SNB-19, 48 h, read-out: growth percent
In short: (§2)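 Cells grown in RPMI 1640 with 5% FBS and 2 mM L-glutamine, plated and held 24 h at 37 °C; time-zero plates TCA-fixed. DMSO stocks were diluted in gentamicin-containing medium to a final 10^-5 M, with a DMSO-only control. Exposure 48 h, 5% CO2. Adherent cells TCA-fixed 1 h at 4 °C, stained with 0.4% SRB, solubilised in 10 mM Trizma base, read at 515 nm. Growth percent derived from ODtzero, ODtest and ODctrl.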

U251 = conditions: Homo sapiens, U-251, 48 h, read-out: growth percent
In short: as §2

LOX IMVI = conditions: Homo sapiens, 48 h, read-out: growth percent
In short: as §1

IGROV1 = conditions: Homo sapiens, IGROV-1, 48 h, read-out: growth percent
In short: as §1

OVCAR-3 = conditions: Homo sapiens, OVCAR-3, 48 h, read-out: growth percent
In short: as §1

786-0 = conditions: Homo sapiens, 786-0, 48 h, read-out: growth percent
In short: as §1

ACHN = conditions: Homo sapiens, 48 h, read-out: growth percent
In short: as §1

UO-31 = conditions: Homo sapiens, UO-31, 48 h, read-out: growth percent
In short: as §2

MCF-7 = conditions: Homo sapiens, MCF7, 48 h, read-out: growth percent
In short: as §1

MDA-MB-231 ATCC = conditions: Homo sapiens, MDA-MB-231, 48 h, read-out: growth percent
In short: as §1

BT-549 = conditions: Homo sapiens, BT-549, 48 h, read-out: growth percent
In short: as §1

MDA-MB-468 = conditions: Homo sapiens, MDA-MB-468, 48 h, read-out: growth percent
In short: as §1

| Structure (SMILES) | activity at 10 µM (MOLT-4) [%] | activity at 10 µM (EKVX) [%] | activity at 10 µM (HOP-92) [%] | activity at 10 µM (NCI-H322M) [%] | activity at 10 µM (NCI-H460) [%] | activity at 10 µM (HCT-15) [%] | activity at 10 µM (HT29) [%] | activity at 10 µM (SF-295) [%] | activity at 10 µM (SNB-19) [%] | activity at 10 µM (U251) [%] | activity at 10 µM (LOX IMVI) [%] | activity at 10 µM (IGROV1) [%] | activity at 10 µM (OVCAR-3) [%] | activity at 10 µM (786-0) [%] | activity at 10 µM (ACHN) [%] | activity at 10 µM (UO-31) [%] | activity at 10 µM (MCF-7) [%] | activity at 10 µM (MDA-MB-231 ATCC) [%] | activity at 10 µM (BT-549) [%] | activity at 10 µM (MDA-MB-468) [%] |
| --- | --- | --- | --- | --- | --- | --- | --- | --- | --- | --- | --- | --- | --- | --- | --- | --- | --- | --- | --- | --- |
| COc1cc(CNC(=O)CCCC/C=C/C(C)C)ccc1OCc1cn(-c2ccccc2F)nn1 [14i, (E)-N-(4-((1-(2-Fluorophenyl)-1H-1,2,3-triazol-4-yl)methoxy)-3-methoxybenzyl)-8-methylnon-6-enamide] | 90.9 | 79.1 | 78.7 | 90.2 | 104 | 96 | 107 | 99 | 84.8 | 93.1 | 87.1 | 101 | 97.5 | 97.2 | 83 | 77.1 | 97.1 | 78.7 | 89.2 | 92.8 |
| COc1cc(CNC(=O)CCCC/C=C/C(C)C)ccc1OCc1cn(-c2cccc(Cl)c2)nn1 [14b, (E)-N-(4-((1-(3-Chlorophenyl)-1H-1,2,3-triazol-4-yl)methoxy)-3-methoxybenzyl)-8-methylnon-6-enamide] | 92.8 | 80.8 | 62.4 | 86.2 | 84.1 | 91.3 | 99.2 | 90.5 | 60 | 69.1 | 89.4 | 79.9 | 84.4 | 76.8 | 73 | 72.2 | 86.9 | 64.8 | 99.3 | 74.7 |
| COc1cc(CNC(=O)CCCC/C=C/C(C)C)ccc1OCc1cn(-c2ccc(C)c(C)c2)nn1 [14p, (E)-N-(4-((1-(3,4-Dimethylphenyl)-1H-1,2,3-triazol-4-yl)methoxy)-3-methoxybenzyl)-8-methylnon-6-enamide] | 78.5 | 79.3 | 80.4 | 101 | 86.5 | 71.2 | 97.8 | 88.8 | 95.8 | 88.3 | 84.5 | 98.8 | 100 | 99.8 | 68.5 | 75.7 | 86.9 | 89.3 | 93.7 | 71.8 |
| COc1cc(CNC(=O)CCCC/C=C/C(C)C)ccc1OCc1cn(-c2ccc(Cl)cc2)nn1 [14a, (E)-N-(4-((1-(4-Chlorophenyl)-1H-1,2,3-triazol-4-yl)methoxy)-3-methoxybenzyl)-8-methylnon-6-enamide] | 82 | 72 | 77.1 | 92.2 | 79.9 | 91.8 | 88.4 | 88.3 | 87.7 | 86.9 | 85.6 | 93.4 | 105 | 92.5 | 59.7 | 76.6 | 84.9 | 79.5 | 86.8 | 64.9 |

From publication PMC9476207 (ACS Omega, 2022)
